Published values gathered from unrelated publications.
Compare with care: the assays were run in different laboratories.
Target: Serine/threonine-protein kinase 17B (STK17B, Homo sapiens, UniProt O94768)
Sequence (O94768 1-372, as in one of the studies): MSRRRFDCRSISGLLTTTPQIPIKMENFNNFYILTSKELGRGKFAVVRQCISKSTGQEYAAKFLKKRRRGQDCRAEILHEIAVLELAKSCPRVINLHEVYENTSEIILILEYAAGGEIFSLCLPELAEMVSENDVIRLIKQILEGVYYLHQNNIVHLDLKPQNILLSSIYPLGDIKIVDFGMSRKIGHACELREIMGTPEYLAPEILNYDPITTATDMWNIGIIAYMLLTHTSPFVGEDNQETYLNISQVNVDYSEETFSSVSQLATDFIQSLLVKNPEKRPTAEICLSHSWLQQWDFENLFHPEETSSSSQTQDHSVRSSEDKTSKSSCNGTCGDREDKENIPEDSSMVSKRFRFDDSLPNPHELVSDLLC

O=C(Nc1cccnn1)N1CC(C/C=C/c2cncc(Oc3ccc(C(F)(F)F)cn3)n2)C1  remaining binding (cell-free assay, competition with immobilised ligand; 1 µM): 100%
NS(=O)(=O)c1ccc(CNc2nc(Nc3cccc(NC(=O)N4CCCC4)c3)ncc2Br)cc1  remaining activity (enzyme activity, inhibitor, radiometric; 1 µM): 23%
CS(=O)(=O)Nc1cccc(-c2csc(NC(=O)CSc3nc4nccnc4c(=O)n3CCc3ccccc3)n2)c1  inhibition (enzyme activity, inhibitor; 10 µM): 4%
Cc1nc(N2CC[C@@H](O)C2)ncc1-c1cc(C(F)(F)F)cc2[nH]ncc12  remaining binding (cell-free assay, competition with immobilised ligand; 1 µM): 99%
CN1CC(Oc2cnc(C#N)cc2-c2ccn3nc(NC(=O)C4CC4)cc3c2)C1  inhibition (enzyme activity, inhibitor; 1 µM): -4%
O=C(CSc1nc2nccnc2c(=O)n1CCc1ccccc1)Nc1nccs1  inhibition (enzyme activity, inhibitor; 10 µM): 11%
CCN1CCC2(CC1)NC(=O)c1c(c3ccc(Cl)c(Cl)c3n1C)C2C#N (racemic)  ΔTm (thermal stability, DSF; 10 µM): 1 °C
Cc1nn(CC(F)(F)F)cc1Nc1ncc(Br)c(NCCCNC(=O)C2CCC2)n1  remaining activity (enzyme activity, inhibitor, radiometric; 1 µM): 5%
COc1cc(Cl)c(C(=O)N[C@@H](CN[C@H]2CC[C@@H](N)CC2)Cc2ccc(C#N)cc2)cc1-c1ccc(CN[C@H](C)c2ccc(C)cc2)o1  remaining activity (enzyme activity, inhibitor; 1 µM): 94%
Cc1nn(CC(F)(F)F)cc1Nc1nccc(NCc2ccc(S(N)(=O)=O)cc2)n1  remaining activity (enzyme activity, inhibitor, radiometric; 1 µM): 92%
Nc1ncnc2occ(-c3ccc(NC(=O)Nc4cc(C(F)(F)F)ccc4F)cc3)c12  remaining signal (cell-free assay; 20 µM): 94%
Cc1nn(CC(F)(F)F)cc1Nc1ncc(Br)c(NCCc2cnc[nH]2)n1  remaining activity (enzyme activity, inhibitor, radiometric; 1 µM): 12%
C[C@H](NC(=O)c1cnc2n1[C@](C)(Cc1ccc(C#N)cc1)C(=O)N2c1cc(Cl)c(F)c(Cl)c1)C(=O)NC1(c2ccccn2)CC1  remaining binding (cell-free assay, competition with immobilised ligand; 1 µM): 100%
Cc1ccc(C(=O)Nc2ccc(CN3CCN(C)CC3)c(C(F)(F)F)c2)cc1C#Cc1cnc2cccnn12  remaining activity (enzyme activity; 23.5 nM): 100%
